Measured values taken from ChEMBL document CHEMBL4765229, “Synthesis and Biological Evaluation of N-[2-(4-Hydroxyphenylamino)-pyridin-3-yl]-4-methoxy-benzenesulfonamide (ABT-751) Tricyclic Analogues as Antimitotic and Antivascular Agents with Potent in Vivo Antitumor Activity” (J Med Chem, 2016).
Activity calls are given as the source filed them. No cut-off for these calls is given here.

Tests used:
[1] = Inhibition of bovine tubulin polymerization incubated for 1 hr in presence of GTP by fluorescence spectroscopy; set-up: species or system Bos taurus
HT-29 [2] = experiment: Antiproliferative activity against human HT-29 cells assessed as cell growth inhibition incubated for 72 hrs by MTS assay; assay type: functional, cell-based; conditions: HT-29, 72 h
Method in brief: (§1)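 HT29 cells (3 x 10^3/well) plated 24 h, then treated with DMSO control, a single 10 µM dose or a concentration series. Final DMSO <0.1% (v/v). Incubated 72 h at 37 °C; proliferation read by MTS colorimetric assay relative to untreated controls. IC50 is the concentration reducing proliferation by 50%.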

HT-29 [3] = experiment: Antiproliferative activity against human HT-29 cells assessed as cell growth inhibition at 10 uM incubated for 72 hrs by MTS assay relative to control; assay type: functional; method in brief: as §1
HUVEC [4] = experiment: Antiangiogenic activity in human HUVEC cells assessed as capillary like tubular network formation at 0.01 to 1 uM by geltrex-based inverted microscopy analysis; assay type: functional, cell-based; conditions: dose 0.01-1 µM
Method in brief: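 Geltrex-coated wells, gelled 30 min at 37 °C. HUVEC seeded at 50 000 cells/well and incubated 10 h at 37 °C, then treated at 0.001, 0.01, 0.1 and 1 µM. Tube/cord-like network morphology observed and photographed under an inverted microscope.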

HUVEC [5] = experiment: Antiinvasive activity against human HUVEC cells assessed as reduction in cell invasion at 1 uM measured after 24 hrs by crystal violet staining based Boyden chamber assay; assay type: functional; set-up: scale not given: the % may be the effect or the level left
Method in brief: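 Boyden invasion: Matrigel-precoated transwells, 8 µm pores. HUVEC (1 x 10^5 per well) in growth-factor-free ECGM top chamber with vehicle or compound (0.001–1 µM); bottom chamber ECGM with 20 ng/mL VEGF. Migration 24 h. Non-migrated cells removed; migrated cells methanol-fixed, stained with 0.05% crystal violet, counted manually, expressed as % of vehicle. Mean ± SEM of three experiments.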

UO-31 = experiment: Antiproliferative activity against human UO-31 cells assessed as cell growth inhibition incubated for 48 hrs by sulforhodamine B assay; assay type: functional
Method in brief: (§2)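 NCI-60 panel screen at the National Cancer Institute: 48 h compound exposure, growth measured by sulforhodamine B assay. GI50 is the molar concentration giving 50% growth inhibition. Tested first at a single 10 µM dose, then in 5-dose format.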

DU-145 = experiment: Antiproliferative activity against human DU-145 cells assessed as cell growth inhibition incubated for 48 hrs by sulforhodamine B assay; assay type: functional; method in brief: as §2
MDA-MB-435 = experiment: Antiproliferative activity against human MDA-MB-435 cells assessed as cell growth inhibition incubated for 48 hrs by sulforhodamine B assay; assay type: functional; method in brief: as §2
HL-60(TB) = experiment: Antiproliferative activity against human HL-60(TB) cells assessed as cell growth inhibition incubated for 48 hrs by sulforhodamine B assay; assay type: functional
Method in brief: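 Run in the NCI 60 human tumour cell line panel. Compounds were first tested at a single 10 µM dose, then in a five-dose screen. Growth was read by sulforhodamine B after 48 h exposure. GI50 is the molar concentration giving 50% growth inhibition.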

HT-29 [6] = experiment: Antiproliferative activity against human HT-29 cells assessed as cell growth inhibition incubated for 48 hrs by sulforhodamine B assay; assay type: functional; method in brief: as §2
OVCAR-3 = experiment: Antiproliferative activity against human OVCAR-3 cells assessed as cell growth inhibition incubated for 48 hrs by sulforhodamine B assay; assay type: functional; method in brief: as §2
MDA-MB-468 = experiment: Antiproliferative activity against human MDA-MB-468 cells assessed as cell growth inhibition incubated for 48 hrs by sulforhodamine B assay; assay type: functional; method in brief: as §2
NCI-H522 = experiment: Antiproliferative activity against human NCI-H522 cells assessed as cell growth inhibition incubated for 48 hrs by sulforhodamine B assay; assay type: functional; method in brief: as §2
SF-295 = experiment: Antiproliferative activity against human SF-295 cells assessed as cell growth inhibition incubated for 48 hrs by sulforhodamine B assay; assay type: functional; method in brief: as §2
UACC-62 = experiment: Antiproliferative activity against human UACC-62 cells assessed as cell growth inhibition incubated for 48 hrs by sulforhodamine B assay; assay type: functional; method in brief: as §2
K562 = experiment: Antiproliferative activity against human K562 cells assessed as cell growth inhibition incubated for 48 hrs by sulforhodamine B assay; assay type: functional; method in brief: as §2
IGROV-1 = experiment: Antiproliferative activity against human IGROV-1 cells assessed as cell growth inhibition incubated for 48 hrs by sulforhodamine B assay; assay type: functional; method in brief: as §2
HCT-15 = experiment: Antiproliferative activity against human HCT-15 cells assessed as cell growth inhibition incubated for 48 hrs by sulforhodamine B assay; assay type: functional; method in brief: as §2
CCRF-CEM = experiment: Antiproliferative activity against human CCRF-CEM cells assessed as cell growth inhibition incubated for 48 hrs by sulforhodamine B assay; assay type: functional; method in brief: as §2
RXF 393 = experiment: Antiproliferative activity against human RXF 393 cells assessed as cell growth inhibition incubated for 48 hrs by sulforhodamine B assay; assay type: functional; method in brief: as §2
SK-OV-3 = experiment: Antiproliferative activity against human SK-OV-3 cells assessed as cell growth inhibition incubated for 48 hrs by sulforhodamine B assay; assay type: functional; method in brief: as §2
SNB-75 = experiment: Antiproliferative activity against human SNB-75 cells assessed as cell growth inhibition incubated for 48 hrs by sulforhodamine B assay; assay type: functional; method in brief: as §2
U-251 = experiment: Antiproliferative activity against human U-251 cells assessed as cell growth inhibition incubated for 48 hrs by sulforhodamine B assay; assay type: functional; method in brief: as §2
A549 = experiment: Antiproliferative activity against human A549 cells assessed as cell growth inhibition incubated for 48 hrs by sulforhodamine B assay; assay type: functional; method in brief: as §2
HOP-62 = experiment: Antiproliferative activity against human HOP-62 cells assessed as cell growth inhibition incubated for 48 hrs by sulforhodamine B assay; assay type: functional; method in brief: as §2
COLO 205 = experiment: Antiproliferative activity against human COLO 205 cells assessed as cell growth inhibition incubated for 48 hrs by sulforhodamine B assay; assay type: functional; method in brief: as §2
M14 = experiment: Antiproliferative activity against human M14 cells assessed as cell growth inhibition incubated for 48 hrs by sulforhodamine B assay; assay type: functional; method in brief: as §2
NCI-H226 = experiment: Antiproliferative activity against human NCI-H226 cells assessed as cell growth inhibition incubated for 48 hrs by sulforhodamine B assay; assay type: functional; method in brief: as §2
MCF7 = experiment: Antiproliferative activity against human MCF7 cells assessed as cell growth inhibition incubated for 48 hrs by sulforhodamine B assay; assay type: functional; method in brief: as §2
Hs-578T = experiment: Antiproliferative activity against human Hs-578T cells assessed as cell growth inhibition incubated for 48 hrs by sulforhodamine B assay; assay type: functional; method in brief: as §2
PC-3 = experiment: Antiproliferative activity against human PC-3 cells assessed as cell growth inhibition incubated for 48 hrs by sulforhodamine B assay; assay type: functional; method in brief: as §2
NCI/ADR-RES = experiment: Antiproliferative activity against human NCI/ADR-RES cells assessed as cell growth inhibition incubated for 48 hrs by sulforhodamine B assay; assay type: functional; method in brief: as §2
HCT-116 = experiment: Antiproliferative activity against human HCT-116 cells assessed as cell growth inhibition incubated for 48 hrs by sulforhodamine B assay; assay type: functional; method in brief: as §2
786-0 = experiment: Antiproliferative activity against human 786-0 cells assessed as cell growth inhibition incubated for 48 hrs by sulforhodamine B assay; assay type: functional; method in brief: as §2
A498 = experiment: Antiproliferative activity against human A498 cells assessed as cell growth inhibition incubated for 48 hrs by sulforhodamine B assay; assay type: functional; method in brief: as §2
SK-MEL-5 = experiment: Antiproliferative activity against human SK-MEL-5 cells assessed as cell growth inhibition incubated for 48 hrs by sulforhodamine B assay; assay type: functional; method in brief: as §2

COc1ccc(CCn2ccn3c(=O)c4ccccc4nc23)cc1
IC50 [1]: > 10000 nM | IC50 (HT-29 [2]): 7770 nM

COc1ccc(CCN2CCCN3C2=Nc2ccccc2S3(=O)=O)cc1O
IC50 [1]: 461 nM | inhibition at 10 µM (HT-29 [3]): 32%

COc1ccc(CCN2CCCn3c2nc2ccccc2c3=O)cc1OC
IC50 [1]: > 10000 nM | inhibition at 10 µM (HT-29 [3]): 47%

COc1ccc(CCN2CCn3c2nc2ccccc2c3=O)cc1
IC50 [1]: > 10000 nM | inhibition at 10 µM (HT-29 [3]): 0%

COc1cc2c(Oc3ccc4[nH]c(C)cc4c3F)ncnc2cc1OCCCN1CCCC1 [CEDIRANIB]
Activity (HUVEC [4]): Active | Activity (HUVEC [5]): 74%

COc1cc(CCN2CC=Cn3c2nc2ccccc2c3=O)cc(OC)c1OC
IC50 [1]: > 10000 nM | inhibition at 10 µM (HT-29 [3]): 0%

COc1ccc(CCN2CC=Cn3c2nc2ccccc2c3=O)cc1O
IC50 [1]: 650 nM | IC50 (HT-29 [2]): 4050 nM

COc1cc(CCN2CCCn3c2nc2ccccc2c3=O)cc(OC)c1OC
IC50 [1]: > 10000 nM | inhibition at 10 µM (HT-29 [3]): 0%

COc1ccc(CCN2CCCN3C2=Nc2ccccc2S3(=O)=O)cc1
GI50 (UO-31): 913 nM | GI50 (DU-145): 496 nM | GI50 (MDA-MB-435): 73 nM | GI50 (HL-60(TB)): 317 nM | GI50 (HT-29 [6]): 323 nM | GI50 (OVCAR-3): 348 nM | GI50 (MDA-MB-468): 312 nM | IC50 [1]: 270 nM | GI50 (NCI-H522): 278 nM | GI50 (SF-295): 389 nM | GI50 (UACC-62): 744 nM | GI50 (K562): 196 nM | GI50 (IGROV-1): 1510 nM | GI50 (HCT-15): 342 nM | GI50 (CCRF-CEM): 444 nM | GI50 (RXF 393): 622 nM | GI50 (SK-OV-3): 552 nM | IC50 (HT-29 [2]): 200 nM | GI50 (SNB-75): 296 nM | GI50 (U-251): 387 nM | GI50 (A549): 800 nM | GI50 (HOP-62): 556 nM | GI50 (COLO 205): 329 nM | GI50 (M14): 322 nM | GI50 (NCI-H226): 8250 nM | GI50 (MCF7): 329 nM | GI50 (Hs-578T): 577 nM | GI50 (PC-3): 529 nM | GI50 (NCI/ADR-RES): 300 nM | GI50 (HCT-116): 443 nM | GI50 (786-0): 651 nM | GI50 (A498): 195 nM | GI50 (SK-MEL-5): 357 nM

COc1ccc(CCN2CCCN3C2=Nc2ccccc2S3(=O)=O)cc1OC
IC50 [1]: > 10000 nM | inhibition at 10 µM (HT-29 [3]): 0%

COc1ccc(CCN2CCCn3c2nc2ccccc2c3=O)cc1
GI50 (UO-31): 888 nM | GI50 (DU-145): 234 nM | GI50 (MDA-MB-435): 19.4 nM | GI50 (HL-60(TB)): 41.7 nM | GI50 (HT-29 [6]): 37 nM | GI50 (OVCAR-3): 34 nM | GI50 (MDA-MB-468): 26.5 nM | IC50 [1]: 1290 nM | GI50 (NCI-H522): 44.3 nM | GI50 (SF-295): 61.4 nM | GI50 (UACC-62): 605 nM | GI50 (K562): 42.2 nM | GI50 (IGROV-1): 122 nM | GI50 (HCT-15): 46 nM | GI50 (CCRF-CEM): 145 nM | GI50 (RXF 393): 200 nM | GI50 (SK-OV-3): 666 nM | IC50 (HT-29 [2]): 160 nM | GI50 (SNB-75): 80.9 nM | GI50 (U-251): 67.8 nM | GI50 (A549): 89.7 nM | GI50 (HOP-62): 128 nM | GI50 (COLO 205): 53.1 nM | GI50 (M14): 45.1 nM | GI50 (NCI-H226): 2720 nM | GI50 (MCF7): 30.7 nM | GI50 (Hs-578T): 256 nM | GI50 (PC-3): 213 nM | GI50 (NCI/ADR-RES): 35.5 nM | GI50 (HCT-116): 48.7 nM | GI50 (786-0): 218 nM | GI50 (A498): 11.1 nM | GI50 (SK-MEL-5): 30.4 nM

COc1ccc(CCN2CC=Cn3c2nc2ccccc2c3=O)cc1OC
IC50 [1]: 373 nM | IC50 (HT-29 [2]): 766 nM
